Calls of active or inactive are those of the source. No cut-off for these calls is given here.
How the values were obtained:
[1] = Agonist activity at LXR in human U937 cells assessed as upregulation of SREBP1c mRNA levels at 10 uM after 6 hrs by qPCR analysis; assay type: cell-based
Procedure, shortened: (§1)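 U937 cells, 3x10⁶ in 10 ml RPMI with 10% FBS, differentiated with PMA 10 ng/ml for 72 h at 37 °C, then treated with ligand (10 μM) for 6 h. Total RNA was isolated with TRIZOL; 2 µg was reverse-transcribed for 1 h at 42 °C. Transcripts were measured by qPCR. Mean ± SD of three biological samples; ANOVA with Dunnett's test.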

[2] = molecular target: T1, Peroxisome proliferator-activated receptor gamma (Homo sapiens) (UniProt P37231); assay: Activation of GAL4 fused human PPARgamma expressed in HEK293 cells at 10 uM after 24 hrs by luciferase reporter gene assay
T1 sequence (whole entry): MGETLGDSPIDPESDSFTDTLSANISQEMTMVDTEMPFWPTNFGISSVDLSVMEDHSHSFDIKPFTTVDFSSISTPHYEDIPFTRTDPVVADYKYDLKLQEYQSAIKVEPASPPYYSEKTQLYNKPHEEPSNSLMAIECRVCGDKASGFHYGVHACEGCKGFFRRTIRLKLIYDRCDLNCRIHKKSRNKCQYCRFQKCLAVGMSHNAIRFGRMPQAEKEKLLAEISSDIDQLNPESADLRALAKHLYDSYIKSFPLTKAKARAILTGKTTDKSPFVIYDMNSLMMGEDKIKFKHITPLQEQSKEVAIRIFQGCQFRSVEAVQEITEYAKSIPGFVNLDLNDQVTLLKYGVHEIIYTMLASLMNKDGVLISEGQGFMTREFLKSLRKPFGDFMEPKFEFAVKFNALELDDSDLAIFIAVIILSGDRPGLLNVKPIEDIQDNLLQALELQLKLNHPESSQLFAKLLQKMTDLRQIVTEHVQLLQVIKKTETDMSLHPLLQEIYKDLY

[3] = Agonist activity at LXR in human HepG2 cells assessed as upregulation of SCD1 mRNA levels at 10 uM after 6 hrs by qPCR analysis; assay type: cell-based
Procedure, shortened: (§2)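 HepG2 cells treated with ligand (10 μM). Total RNA was extracted with TRIZOL; 2 µg was reverse-transcribed (1 h, 42 °C). SREBP1c, FASN and SCD1 transcripts were measured by qPCR. Mean ± SD of three biological samples; ANOVA with Dunnett's test.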

[4] = molecular target: T2, Oxysterols receptor LXR-alpha (Homo sapiens) (UniProt Q13133); assay: Activation of GAL4 fused human LXR alpha expressed in HEK293 cells after 24 hrs by luciferase reporter gene assay relative to 22R-HC; assay type: cell-based
T2 sequence (whole entry): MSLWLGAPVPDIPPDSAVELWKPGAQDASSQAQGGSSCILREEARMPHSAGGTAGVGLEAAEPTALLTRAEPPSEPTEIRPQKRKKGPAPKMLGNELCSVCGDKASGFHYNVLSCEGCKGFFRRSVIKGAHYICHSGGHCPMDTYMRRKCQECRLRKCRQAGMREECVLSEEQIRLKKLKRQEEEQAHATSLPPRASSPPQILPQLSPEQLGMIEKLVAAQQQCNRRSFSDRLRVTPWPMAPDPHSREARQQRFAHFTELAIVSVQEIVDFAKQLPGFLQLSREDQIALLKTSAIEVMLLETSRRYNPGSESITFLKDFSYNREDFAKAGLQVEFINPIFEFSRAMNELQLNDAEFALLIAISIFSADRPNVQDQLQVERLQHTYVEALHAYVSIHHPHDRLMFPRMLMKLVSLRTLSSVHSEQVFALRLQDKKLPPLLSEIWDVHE
Procedure, shortened: (§3)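 HEK293 cells carrying the Gal4-LXR-α or Gal4-LXR-β chimera plus the pMH100X4-TK-luc and Renilla reporters. Treatment started 6 h post-transfection and ran 24 h. Dual luciferase read-out. Efficacy is given as % of the response to 8 μM 22R-HC, ± SD, from three to five independent experiments.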

[5] = Agonist activity at LXR in human U937 cells assessed as upregulation of SCD1 mRNA levels at 10 uM after 6 hrs by qPCR analysis relative to control; assay type: cell-based; details: for Activity: human, 6 h, 10 µM; for fold induction at 10 µM: Homo sapiens, U-937, 6 h, read-out: FC; procedure, shortened: as §1
[6] = molecular target: T3, Oxysterols receptor LXR-beta (Homo sapiens, UniProt P55055); assay: Activation of GAL4 fused human LXR beta expressed in HEK293 cells after 24 hrs by luciferase reporter gene assay; assay type: cell-based
T3 sequence (P55055 whole entry): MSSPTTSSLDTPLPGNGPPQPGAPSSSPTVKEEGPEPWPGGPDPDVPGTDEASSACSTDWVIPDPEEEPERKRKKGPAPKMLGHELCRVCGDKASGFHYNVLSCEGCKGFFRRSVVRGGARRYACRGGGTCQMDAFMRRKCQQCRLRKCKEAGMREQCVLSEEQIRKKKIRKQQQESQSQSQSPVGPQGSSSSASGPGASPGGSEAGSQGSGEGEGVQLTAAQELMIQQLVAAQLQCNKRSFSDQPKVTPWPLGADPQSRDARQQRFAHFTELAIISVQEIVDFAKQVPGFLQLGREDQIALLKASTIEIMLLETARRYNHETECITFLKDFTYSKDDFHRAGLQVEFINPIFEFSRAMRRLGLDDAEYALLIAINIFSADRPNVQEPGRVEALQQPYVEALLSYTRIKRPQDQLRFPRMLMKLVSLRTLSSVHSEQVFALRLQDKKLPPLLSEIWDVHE
Procedure, shortened: (§4)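 HEK293 cells (4x10⁴/well), grown in DMEM with 10% FBS at 37 °C under 5% CO₂, transiently co-transfected with pMH100X4-TK-luc, Renilla and the Gal4-LXR-α or Gal4-LXR-β plasmid. Dosing began 6 h after transfection and lasted 24 h, at 32, 16, 8, 4, 2 and 1 μM. Dual luciferase read-out. EC50 came from dose-response curves, averaged over three to five independent experiments, ± SD.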

Homo sapiens [7] = organism: Homo sapiens; assay: Agonist activity at LXR in human U937 cells assessed as upregulation of ABCA1 mRNA levels at 10 uM after 6 hrs by qPCR analysis; assay type: cell-based; procedure, shortened: as §1
[8] = Agonist activity at LXR in human U937 cells assessed as upregulation of FASN mRNA levels at 10 uM after 6 hrs by qPCR analysis; assay type: cell-based; procedure, shortened: as §1
HEK293 = assay: Activation of GAL4 fused human RXR expressed in HEK293 cells at 10 uM after 24 hrs by luciferase reporter gene assay
[9] = Agonist activity at LXR in human HepG2 cells assessed as upregulation of SREBP1c mRNA levels at 10 uM after 6 hrs by qPCR analysis; assay type: cell-based; procedure, shortened: as §2
[10] = Agonist activity at LXR in human HepG2 cells assessed as upregulation of FASN mRNA levels at 10 uM after 6 hrs by qPCR analysis; assay type: cell-based; procedure, shortened: as §2
Homo sapiens [11] = organism: Homo sapiens; assay: Agonist activity at LXR in human U937 cells assessed as downregulation of LPS-induced CCL2 mRNA expression at 10 uM after 6 hrs by qPCR analysis; assay type: cell-based
Procedure, shortened: (§5)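 PMA-differentiated U937 cells (10 ng/ml PMA, 72 h) were given LPS 100 ng/ml together with compound (10 μM) for 6 h. CCL2 and TNFα mRNA were measured by qPCR after TRIZOL RNA extraction and reverse transcription. Three biological samples per group, mean ± SD.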

Homo sapiens [12] = organism: Homo sapiens; assay: Agonist activity at LXR in human U937 cells assessed as downregulation of LPS-induced TNFalpha mRNA expression at 10 uM after 6 hrs by qPCR analysis; assay type: cell-based; procedure, shortened: as §5
[13] = molecular target: T4, Oxysterols receptor LXR-beta (Homo sapiens) (UniProt P55055); assay: Activation of GAL4 fused human LXR beta expressed in HEK293 cells after 24 hrs by luciferase reporter gene assay relative to 22R-HC; assay type: cell-based; procedure, shortened: as §3
T4 sequence (whole entry): T3 sequence (P55055 whole entry)

[14] = molecular target: T5, Oxysterols receptor LXR-alpha (Homo sapiens, UniProt Q13133); assay: Activation of GAL4 fused human LXR alpha expressed in HEK293 cells after 24 hrs by luciferase reporter gene assay; assay type: cell-based; procedure, shortened: as §4
T5 sequence (Q13133 whole entry): T2 sequence (whole entry)

Row | Efficacy [13] | Compound | Activity [1] | Activity [2] | Activity [3] | Efficacy [4] | Activity [5] | EC50 [6] | Activity (Homo sapiens [7]) | Activity [8] | Activity (HEK293) | Activity [9] | Activity [10] | Activity (Homo sapiens [11]) | Activity (Homo sapiens [12]) | fold induction at 10 µM [5] | EC50 [14]
1 |  | CC(C)[C@@H](C)CC(=O)[C@@H](C)[C@H]1CC[C@H]2C3=CC=C4C[C@@H](O)CC[C@]4(C)[C@H]3CC[C@]12C | Not Active | inactive | Not Active | 70.2% | Not Active | Not Active | Active | Not Active | inactive | Not Active | Not Active |  |  |  | 
2 |  | CC(C)[C@@H](C)C(=O)C[C@@H](C)[C@H]1CC[C@H]2C3=CC=C4C[C@@H](O)CC[C@]4(C)[C@H]3CC[C@]12C | Not Active | inactive | Not Active | 151% | Not Active | Not Active | Active | Not Active | inactive | Not Active | Not Active |  |  |  | 
3 |  | O=S(=O)(c1ccccc1)N(CC(F)(F)F)c1ccc(C(O)(C(F)(F)F)C(F)(F)F)cc1 [T091317] | Active |  | Not Active |  | Not Active |  | Active | Not Active |  | Not Active | Not Active | Active |  |  | 
4 |  | CC[C@@H](C(C)C)[C@H](O)C[C@@H](C)[C@H]1CC[C@H]2[C@@H]3CC=C4C[C@@H](O)CC[C@]4(C)[C@H]3CC[C@]12C | Not Active | inactive | Not Active |  | Not Active |  | Active | Not Active | inactive | Not Active | Not Active | Active | Active |  | 
5 |  | CC(C)[C@@H](C)[C@H](O)C[C@@H](C)[C@H]1CC[C@H]2C3=CC=C4C[C@@H](O)CC[C@]4(C)[C@H]3CC[C@]12C | Not Active | inactive | Not Active | 63.9% | Not Active | Not Active | Active | Not Active | inactive | Not Active | Not Active |  |  |  | 
6 | 142% | CC[C@@H](C(C)C)[C@H]1O[C@@H]1[C@@H](C)[C@H]1CC[C@H]2[C@@H]3CC=C4C[C@@H](O)CC[C@]4(C)[C@H]3CC[C@]12C | Not Active | inactive | Not Active | 489% | Not Active |  | Active | Not Active | inactive | Active | Not Active |  | Active |  | 
7 | 46.4% | CC[C@H](C(=O)C[C@@H](C)[C@H]1CC[C@H]2[C@@H]3CC=C4C[C@@H](O)CC[C@]4(C)[C@H]3CC[C@]12C)C(C)C | Not Active | inactive | Not Active | 12.4% |  |  | Active | Not Active | inactive | Not Active | Not Active |  | Active | < 2 | 
8 | 36.3% | CC[C@@H](C(C)C)[C@@H]1O[C@H]1[C@@H](C)[C@H]1CC[C@H]2[C@@H]3CC=C4C[C@@H](O)CC[C@]4(C)[C@H]3CC[C@]12C | Not Active | inactive | Not Active | 56.8% | Not Active |  | Active | Not Active | inactive | Not Active | Not Active |  |  |  | 
9 |  | CC[C@H](CC(=O)[C@@H](C)[C@H]1CC[C@H]2[C@@H]3CC=C4C[C@@H](O)CC[C@]4(C)[C@H]3CC[C@]12C)C(C)C |  |  |  |  |  | Not Active |  |  |  |  |  |  |  |  | Not Active

Row | Compound | Efficacy [13] | Activity [1] | Activity [2] | Activity [3] | Efficacy [4] | Activity [5] | EC50 [6] | Activity (Homo sapiens [7]) | Activity [8] | Activity (HEK293) | Activity [9] | Activity [10] | Activity (Homo sapiens [11]) | Activity (Homo sapiens [12]) | fold induction at 10 µM [5] | EC50 [14]
10 | CC(C)[C@@H](C)[C@@H]1O[C@H]1[C@@H](C)[C@H]1CC[C@H]2C3=CC=C4C[C@@H](O)CC[C@]4(C)[C@H]3CC[C@]12C | 48.5% | Not Active | inactive | Not Active | 51.7% |  |  | Active | Not Active | inactive | Active | Not Active | Active |  | < 2 | 

Source: ChEMBL document CHEMBL4038329, “Side-Chain Modified Ergosterol and Stigmasterol Derivatives as Liver X Receptor Agonists” (J Med Chem, 2017)
